Converted amounts (≈) assume the structure as drawn. The source made the active and inactive calls. The calls are words filed in the database; no cut-off is given here.
How the values were obtained:
Staphylococcus aureus [1] = test: Antibacterial activity against ciprofloxacin-resistant Staphylococcus aureus Smith; type: functional
Outline: (§1)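 Broth microdilution per CLSI with modified incubation. Log-phase cultures in cation-adjusted Mueller-Hinton broth, seeded at 1 x 10^5 CFU/ml. Compounds from DMSO stocks, 1% DMSO final. Incubated 37°C, 16 to 20 h, shaken. Growth read as OD600. MIC is the lowest concentration with no apparent growth. Run in quadruplicate; highest value reported.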

Enterococcus faecium [2] = test: Antibacterial activity against vancomycin-resistant Enterococcus faecium B42762; type: functional; outline: as §1
[3] = target: T1, DNA polymerase subunit gamma-1 (Homo sapiens, UniProt P54098); test: Inhibition of human DNA polymerase gamma
T1 sequence (P54098 whole entry): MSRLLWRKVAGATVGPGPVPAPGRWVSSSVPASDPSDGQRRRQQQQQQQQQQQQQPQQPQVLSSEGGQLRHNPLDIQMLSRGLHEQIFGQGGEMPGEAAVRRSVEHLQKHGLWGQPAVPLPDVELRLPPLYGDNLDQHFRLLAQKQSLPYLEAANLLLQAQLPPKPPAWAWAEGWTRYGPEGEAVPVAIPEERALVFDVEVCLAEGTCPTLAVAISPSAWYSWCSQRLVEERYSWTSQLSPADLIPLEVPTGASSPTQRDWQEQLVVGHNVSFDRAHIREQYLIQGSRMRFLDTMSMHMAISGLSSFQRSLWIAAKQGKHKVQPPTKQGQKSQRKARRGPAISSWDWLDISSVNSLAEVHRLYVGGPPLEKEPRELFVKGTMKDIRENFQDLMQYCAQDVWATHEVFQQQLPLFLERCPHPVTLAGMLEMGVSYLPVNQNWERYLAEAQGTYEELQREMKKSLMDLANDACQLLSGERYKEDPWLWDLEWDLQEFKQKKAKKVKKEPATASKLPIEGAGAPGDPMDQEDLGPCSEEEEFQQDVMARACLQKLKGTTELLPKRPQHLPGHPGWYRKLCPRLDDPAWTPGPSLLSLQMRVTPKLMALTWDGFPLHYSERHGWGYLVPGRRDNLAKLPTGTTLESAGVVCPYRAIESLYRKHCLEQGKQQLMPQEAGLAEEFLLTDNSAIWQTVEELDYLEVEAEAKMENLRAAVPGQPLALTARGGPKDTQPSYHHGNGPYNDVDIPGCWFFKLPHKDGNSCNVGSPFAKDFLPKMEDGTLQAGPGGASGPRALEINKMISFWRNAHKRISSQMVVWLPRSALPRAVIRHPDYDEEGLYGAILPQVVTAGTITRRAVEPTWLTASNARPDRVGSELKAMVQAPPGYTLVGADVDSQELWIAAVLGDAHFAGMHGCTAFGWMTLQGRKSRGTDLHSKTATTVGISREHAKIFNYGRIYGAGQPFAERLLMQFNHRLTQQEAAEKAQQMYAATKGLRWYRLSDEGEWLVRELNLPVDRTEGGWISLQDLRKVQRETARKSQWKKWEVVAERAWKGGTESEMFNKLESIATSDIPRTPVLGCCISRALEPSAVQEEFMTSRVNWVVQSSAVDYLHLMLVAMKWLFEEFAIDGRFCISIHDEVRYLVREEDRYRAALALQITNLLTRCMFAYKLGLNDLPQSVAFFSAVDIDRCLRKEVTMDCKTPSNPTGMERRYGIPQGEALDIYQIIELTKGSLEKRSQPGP
Outline: (§2)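 Calf thymus pol alpha or human pol gamma, 0.025 to 0.06 U, added to compound dilutions in reaction mixture; 25 min at 37°C; stopped with ice-cold 10% TCA/10 mM pyrophosphate; precipitated [3H]DNA collected on filters and counted. Ki values for dGTP-competitive inhibitors obtained by truncated assay lacking dGTP.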

Bacillus thuringiensis [4] = test: Antibacterial activity against Bacillus thuringiensis 33679; type: functional
[5] = Inhibition of Bacillus subtilis DNA polymerase 3E
Outline: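 Recombinant B. subtilis pol IIIE. Serial compound dilutions in DMSO; 30 mM Tris pH 7.5, 10 mM Mg acetate, 4 mM DTT, 20% glycerol, 25 µM each dATP/dCTP/dGTP, 10 µM [3H]dTTP, 0.4 mg/ml activated calf thymus DNA; 0.025 to 0.06 U enzyme, 10 min at 30°C. TCA-precipitated, filter-collected label counted by scintillation.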

Streptococcus pneumoniae [6] = test: Antibacterial activity against penicillin-resistant Streptococcus pneumoniae 700674; type: functional
Outline: (§3)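 Streptococci tested by CLSI broth microdilution in Mueller-Hinton broth with 5% defibrinated horse blood, log-phase inoculum at 1 x 10^5 CFU/ml. Incubated 37°C with shaking, 16 to 20 h, in 5% humidified CO2. Compounds at 1% DMSO final. MIC is the lowest concentration without growth by OD600. Quadruplicate; highest MIC reported.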

Staphylococcus aureus [7] = test: Antibacterial activity against methicillin-resistant Staphylococcus aureus 1132; type: functional; outline: as §1
Staphylococcus aureus [8] = test: Antibacterial activity against Staphylococcus aureus Smith in presence of 10% FCS; type: functional
Bacillus anthracis = test: Antibacterial activity against Bacillus anthracis Sterne; type: functional
Staphylococcus aureus [9] = test: Antibacterial activity against HB-EMAU-resistant and ciprofloxacin-resistant Staphylococcus aureus Smith; type: functional; outline: as §1
Pseudomonas aeruginosa = test: Antibacterial activity against Pseudomonas aeruginosa 27853; type: functional
Staphylococcus aureus [10] = test: Antibacterial activity against Staphylococcus aureus 25923; type: functional; outline: as §1
Bacillus cereus [11] = test: Antibacterial activity against Bacillus cereus 4342; type: functional
Bacillus subtilis [12] = test: Inhibition of DNA synthesis in Bacillus subtilis BD54; type: functional, organism-based
Outline: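 B. subtilis BD54 grown to log phase in C plus 50 medium; compound in DMSO added with [8-3H]adenine at time zero, at 5x or 1x MIC; samples over time. DNA = alkali-insensitive TCA-insoluble label; RNA = total TCA-insoluble minus DNA. Effect judged against diluent-control incorporation.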

Streptococcus pneumoniae [13] = test: Antibacterial activity against penicillin-resistant Streptococcus pneumoniae 700677; type: functional; outline: as §3
Staphylococcus aureus [14] = test: Antibacterial activity against HB-EMAU-resistant Staphylococcus aureus Smith; type: functional; outline: as §1
Enterococcus faecalis [15] = test: Antibacterial activity against vancomycin-resistant Enterococcus faecalis 51575; type: functional; outline: as §1
Enterococcus faecium [16] = test: Antibacterial activity against vancomycin-resistant Enterococcus faecium 1644; type: functional; outline: as §1
Staphylococcus aureus [17] = test: Antibacterial activity against mupirocin-resistant Staphylococcus aureus 777; type: functional; outline: as §1
Staphylococcus aureus [18] = test: Antibacterial activity against Staphylococcus aureus 1081; type: functional; outline: as §1
[19] = Inhibition of calf thymus DNA polymerase alpha; design: species or system Bos taurus; outline: as §2
[20] = test system: Stenotrophomonas maltophilia; test: Antibacterial activity against Stenotrophomonas maltophilia 13637; type: functional
Enterococcus faecium [21] = test: Antibacterial activity against Enterococcus faecium 19434; type: functional; outline: as §1
Staphylococcus aureus [22] = test: Antibacterial activity against methicillin-resistant Staphylococcus aureus B42876; type: functional; outline: as §1
Staphylococcus aureus [23] = test: Antibacterial activity against methicillin-resistant Staphylococcus aureus 1123; type: functional; outline: as §1
Enterococcus faecalis [24] = test: Antibacterial activity against Enterococcus faecalis 29212; type: functional; outline: as §1
Staphylococcus aureus [25] = test: Antibacterial activity against methicillin-resistant Staphylococcus aureus 1094; type: functional; outline: as §1
Escherichia coli [26] = test: Antibacterial activity against Escherichia coli J53; type: functional
Enterococcus faecium [27] = test: Antibacterial activity against vancomycin and linezolid-resistant Enterococcus faecium F118; type: functional; outline: as §1
Streptococcus pneumoniae [28] = test: Antibacterial activity against Streptococcus pneumoniae 49619; type: functional; outline: as §3
[29] = Cytotoxicity against human MRC5 cells; type: cell-based
Outline: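 MRC-5 human diploid fibroblasts, 4 x 10^3 cells per well, exposed to compound from DMSO stock (final 1%) in minimal essential medium with 10% fetal calf serum for 72 h at 37°C beside a DMSO-only control.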

Bacillus thuringiensis [30] = test: Antibacterial activity against Bacillus thuringiensis 10792; type: functional
[31] = Inhibition of Bacillus subtilis gyrase
Bacillus cereus [32] = test: Antibacterial activity against Bacillus cereus 6464; type: functional
[33] = Therapeutic index, CC50 for MRC5 cells/MIC for Staphylococcus aureus Smith; type: cell-based; conditions: human
Enterococcus faecalis [34] = test: Antibacterial activity against vancomycin-resistant Enterococcus faecalis 700802; type: functional; outline: as §1
Streptococcus pyogenes = test: Antibacterial activity against Streptococcus pyogenes 12344; type: functional
Bacillus subtilis [35] = test: Antibacterial activity against Bacillus subtilis BD54; type: functional
Escherichia coli [36] = test: Antibacterial activity against ciprofloxacin-resistant Escherichia coli XL1-Blue; type: functional; outline: as §1
Enterococcus faecalis [37] = test: Antibacterial activity against vancomycin-resistant Enterococcus faecalis 51299; type: functional; outline: as §1
[38] = Inhibition of Bacillus subtilis topoisomerase 4
Staphylococcus aureus [39] = test: Antibacterial activity against mupirocin-sensitive Staphylococcus aureus 2529; type: functional
Staphylococcus aureus [40] = test: Antibacterial activity against Staphylococcus aureus Smith 13709; type: functional; outline: as §1
Streptococcus pneumoniae [41] = test: Antibacterial activity against penicillin-resistant Streptococcus pneumoniae 700670; type: functional; outline: as §3
Streptococcus pneumoniae [42] = test: Antibacterial activity against penicillin-resistant Streptococcus pneumoniae 700673; type: functional; outline: as §3
Klebsiella pneumoniae = test: Antibacterial activity against Klebsiella pneumoniae 5657; type: functional
Streptococcus pneumoniae [43] = test: Antibacterial activity against penicillin-resistant Streptococcus pneumoniae 700671; type: functional; outline: as §3

Molecule `CCc1cc(Nc2cc(=O)n(CCCCN3CCN(c4c(F)cc5c(=O)c(C(=O)O)cn(C6CC6)c5c4F)CC3C)c(=O)[nH]2)ccc1C` (configuration not stated) has an MIC (Staphylococcus aureus [1]) of 1.25 µg/mL (≈ 1.89 µM), an MIC (Enterococcus faecium [2]) of 1.25 µg/mL (≈ 1.89 µM) and a Ki [3] of 684 µM. It also gave an MIC (Bacillus thuringiensis [4]) of 0.156 µg/mL (≈ 0.235 µM), a Ki [5] of over 482 µM and an MIC (Streptococcus pneumoniae [6]) of 0.625 µg/mL (≈ 0.943 µM). The MIC (Staphylococcus aureus [7]) was 0.625 µg/mL (≈ 0.943 µM), the MIC (Staphylococcus aureus [8]) was 0.625 µg/mL and the MIC (Bacillus anthracis) was 0.156 µg/mL (≈ 0.235 µM). It also gave an MIC (Staphylococcus aureus [9]) of 20 µg/mL (≈ 30.2 µM), an MIC (Pseudomonas aeruginosa) of over 80 µg/mL and an MIC (Staphylococcus aureus [10]) of 0.625 µg/mL (≈ 0.943 µM). For the same molecule, the MIC (Bacillus cereus [11]) was 0.156 µg/mL (≈ 0.235 µM), the Activity (Bacillus subtilis [12]) was “Active” and the MIC (Streptococcus pneumoniae [13]) was 0.313 µg/mL (≈ 0.472 µM). It also gave an MIC (Staphylococcus aureus [14]) of 0.625 µg/mL (≈ 0.943 µM), an MIC (Enterococcus faecalis [15]) of 1.25 µg/mL (≈ 1.89 µM) and an MIC (Enterococcus faecium [16]) of 1.25 µg/mL (≈ 1.89 µM). It also gave an MIC (Staphylococcus aureus [17]) of 2.5 µg/mL (≈ 3.77 µM), an MIC (Staphylococcus aureus [18]) of 0.625 µg/mL (≈ 0.943 µM) and a Ki [19] of over 482 µM. For the same molecule, the MIC [20] was 10 µg/mL (≈ 15.1 µM), the MIC (Enterococcus faecium [21]) was 2.5 µg/mL (≈ 3.77 µM) and the MIC (Staphylococcus aureus [22]) was 2.5 µg/mL (≈ 3.77 µM). It also gave an MIC (Staphylococcus aureus [23]) of 1.25 µg/mL (≈ 1.89 µM), an MIC (Enterococcus faecalis [24]) of 1.25 µg/mL (≈ 1.89 µM) and an MIC (Staphylococcus aureus [25]) of 1.25 µg/mL (≈ 1.89 µM). It also gave an MIC (Escherichia coli [26]) of 2.5 µg/mL (≈ 3.77 µM), an MIC (Enterococcus faecium [27]) of 1.25 µg/mL (≈ 1.89 µM) and an MIC (Streptococcus pneumoniae [28]) of 0.625 µg/mL (≈ 0.943 µM). It also gave a CC50 [29] of over 80 µg/mL, an MIC (Bacillus thuringiensis [30]) of 0.156 µg/mL (≈ 0.235 µM) and an IC50 [31] of 31 µM. It also gave an MIC (Bacillus cereus [32]) of 0.156 µg/mL (≈ 0.235 µM), a selectivity ratio [33] of over 128 and an MIC (Enterococcus faecalis [34]) of 1.25 µg/mL (≈ 1.89 µM). The MIC (Streptococcus pyogenes) was 0.313 µg/mL (≈ 0.472 µM), the MIC (Bacillus subtilis [35]) was 0.156 µg/mL (≈ 0.235 µM) and the MIC (Escherichia coli [36]) was 1.25 µg/mL (≈ 1.89 µM). For the same molecule, the MIC (Enterococcus faecalis [37]) was 1.25 µg/mL (≈ 1.89 µM), the IC50 [38] was 43.6 µM and the MIC (Staphylococcus aureus [39]) was 5 µg/mL (≈ 7.54 µM). For the same molecule, the MIC (Staphylococcus aureus [40]) was 0.313 µg/mL (≈ 0.472 µM), the MIC (Streptococcus pneumoniae [41]) was 0.625 µg/mL (≈ 0.943 µM) and the MIC (Streptococcus pneumoniae [42]) was 0.313 µg/mL (≈ 0.472 µM). The MIC (Klebsiella pneumoniae) was 20 µg/mL (≈ 30.2 µM) and the MIC (Streptococcus pneumoniae [43]) was 0.313 µg/mL (≈ 0.472 µM).

Reference: ChEMBL document CHEMBL1142158, “Antibacterial activity and mechanism of action of a novel anilinouracil-fluoroquinolone hybrid compound” (Antimicrob Agents Chemother, 2007)
